Reference: ChEMBL document CHEMBL1145748, “Nonpeptide alphavbeta3 antagonists. 8. In vitro and in vivo evaluation of a potent alphavbeta3 antagonist for the prevention and treatment of osteoporosis” (J Med Chem, 2003)

Columns and labels:
Integrin alpha-V/beta-3 = Integrin alpha-V/beta-3 (Homo sapiens, UniProt P05106+P06756); experiment: Inhibition of alphaV-beta3 integrin binding; type: protein-complex assay
Method in brief: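 Scintillation-proximity assay. Displacement of a 125I-labelled iodobenzenesulfonylamino naphthyridine propionic acid radioligand from purified recombinant human αvβ3 is measured.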

[1] = Half life of compound was determined in dog; type: ADME, organism-based, Canis lupus familiaris; details: in vivo
Method in brief: (§1)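 Dogs given 0.2 mpk iv and 1 mpk po, in water; bioavailability, clearance and half-life taken from the plasma PK profile.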

[2] = Bioavailability in dog; type: ADME, organism-based, Canis lupus familiaris; details: in vivo; method in brief: as §1
[3] = Percent binding of compound towards human plasma protein was determined; type: ADME, cell-free
Method in brief: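 Human plasma, diluted, with ultrafiltration in pH 7.4 buffer at room temperature. Solutions analyzed by HPLC; high-throughput format.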

[4] = Plasma clearance in dog was determined; type: ADME, organism-based, Canis lupus familiaris; method in brief: as §1
[5] = Partition coefficient (logP); type: physicochemical; details: octanol/water
Method in brief: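 Partitioning between octanol and pH 7.4 buffer.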

[6] = Half life of compound was determined in rhesus monkey; type: ADME; details: cercopithecidae, in vivo
[7] = Bioavailability of compound was determined in rhesus monkey; type: ADME, organism-based, Macaca mulatta; details: in vivo
[8] = Half life of compound was determined in rat; type: ADME, organism-based; details: in vivo
[9] = Plasma clearance in rhesus monkey was determined; type: ADME, organism-based; details: cercopithecidae
[10] = Plasma clearance in rat was determined; type: ADME, organism-based
[11] = Bioavailability in rat; type: ADME, organism-based; details: in vivo
Rattus norvegicus [12] = organism: Rattus norvegicus; experiment: Inhibitory effect of 10 mpk compound b.i.d. for 28 days was determined by bone mineral density in ovariectomized female rat; type: functional
Method in brief: (§2)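 Female rats ovariectomized and, within 24 h, dosed orally b.i.d. for 28 days (n = 10/group), with sham and OVX-vehicle groups. BMD measured by DXA at the distal femoral metaphysis and central femur. Result expressed as DFM:central BMD ratio (mean ± SEM).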

Rattus norvegicus [13] = organism: Rattus norvegicus; experiment: Inhibitory effect of 30 mpk compound b.i.d. for 28 days was determined by bone mineral density in ovariectomized female rat; type: functional; method in brief: as §2
Rattus norvegicus [14] = organism: Rattus norvegicus; experiment: distal femoral metaphysis bone mineral density in young male rat after constant infusion of compound was determined; type: functional
Method in brief: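 Growing male Sprague–Dawley rats (160 g) treated 10 days. Compound at 60 mg/mL in water with <1 equiv 1 N HCl, given by implanted subcutaneous osmotic minipump to a steady-state concentration of 800 nM (n = 15). PK checked in 3 parallel rats. Alendronate control 0.005 mpk sc qd. Right femur excised, stored in 70% ethanol, DFM BMD by DXA.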

[15] = Selectivity for alphaV-beta3 over alphaV-beta5 integrins; parameters: species or system Homo sapiens
Method in brief: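 αvβ3 binding is measured by SPA displacement of a 125I-iodobenzenesulfonylamino radioligand from purified recombinant human αvβ3. The αvβ5 counterscreen uses the same radioligand displaced from purified recombinant αvβ5 in a similar SPA.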

Sequence of Integrin alpha-V/beta-3 (P05106 27-788 limits assumed): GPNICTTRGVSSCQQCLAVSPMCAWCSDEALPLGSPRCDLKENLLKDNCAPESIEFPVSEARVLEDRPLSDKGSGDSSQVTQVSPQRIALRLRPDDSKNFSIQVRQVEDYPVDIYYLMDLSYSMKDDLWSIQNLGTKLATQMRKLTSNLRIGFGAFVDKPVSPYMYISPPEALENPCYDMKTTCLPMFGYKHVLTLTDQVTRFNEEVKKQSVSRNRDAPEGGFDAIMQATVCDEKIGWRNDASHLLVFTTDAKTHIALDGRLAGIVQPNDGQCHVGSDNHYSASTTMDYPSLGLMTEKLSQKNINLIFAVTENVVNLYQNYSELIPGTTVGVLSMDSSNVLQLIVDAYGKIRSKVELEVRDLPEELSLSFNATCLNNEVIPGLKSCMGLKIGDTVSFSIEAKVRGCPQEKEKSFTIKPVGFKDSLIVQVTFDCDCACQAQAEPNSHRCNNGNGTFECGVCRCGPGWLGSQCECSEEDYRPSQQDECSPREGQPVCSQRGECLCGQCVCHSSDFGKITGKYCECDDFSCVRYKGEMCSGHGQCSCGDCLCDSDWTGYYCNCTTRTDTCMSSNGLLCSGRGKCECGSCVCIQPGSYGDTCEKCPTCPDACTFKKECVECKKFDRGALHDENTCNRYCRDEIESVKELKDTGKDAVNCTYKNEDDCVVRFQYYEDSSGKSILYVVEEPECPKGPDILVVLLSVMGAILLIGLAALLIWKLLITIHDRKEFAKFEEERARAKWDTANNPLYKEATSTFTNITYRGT
Sequence of Integrin alpha-V/beta-3 (P06756 31-889 limits assumed): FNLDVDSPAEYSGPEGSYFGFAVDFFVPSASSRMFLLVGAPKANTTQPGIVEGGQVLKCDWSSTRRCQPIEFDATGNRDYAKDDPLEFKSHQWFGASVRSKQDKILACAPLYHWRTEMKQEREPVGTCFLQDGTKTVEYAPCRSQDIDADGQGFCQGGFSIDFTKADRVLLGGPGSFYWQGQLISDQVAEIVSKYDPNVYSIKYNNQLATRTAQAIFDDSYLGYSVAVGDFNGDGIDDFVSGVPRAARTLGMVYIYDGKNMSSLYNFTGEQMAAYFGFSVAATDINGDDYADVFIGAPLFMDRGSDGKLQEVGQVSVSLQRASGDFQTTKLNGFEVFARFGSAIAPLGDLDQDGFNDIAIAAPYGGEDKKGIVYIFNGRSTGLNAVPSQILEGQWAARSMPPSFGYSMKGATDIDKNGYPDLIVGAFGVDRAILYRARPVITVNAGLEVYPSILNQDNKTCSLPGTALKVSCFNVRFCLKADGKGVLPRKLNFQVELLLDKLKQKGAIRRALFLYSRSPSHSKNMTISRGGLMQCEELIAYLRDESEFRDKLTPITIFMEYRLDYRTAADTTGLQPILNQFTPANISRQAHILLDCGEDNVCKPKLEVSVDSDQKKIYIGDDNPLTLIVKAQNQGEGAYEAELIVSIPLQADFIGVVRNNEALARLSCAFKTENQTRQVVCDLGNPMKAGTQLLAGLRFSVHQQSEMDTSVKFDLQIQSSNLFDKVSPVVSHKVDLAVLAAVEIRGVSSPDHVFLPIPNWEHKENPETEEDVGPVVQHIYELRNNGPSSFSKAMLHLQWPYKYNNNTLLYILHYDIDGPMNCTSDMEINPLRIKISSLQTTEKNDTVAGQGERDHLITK
Sequence of Integrin alpha-V/beta-3 (P06756 891-1048 limits assumed): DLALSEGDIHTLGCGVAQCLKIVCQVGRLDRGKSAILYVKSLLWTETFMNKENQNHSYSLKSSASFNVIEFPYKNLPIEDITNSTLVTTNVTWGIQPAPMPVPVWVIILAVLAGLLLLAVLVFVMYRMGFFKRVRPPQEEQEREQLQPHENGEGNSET

Row | Structure (SMILES) | IC50 (Integrin alpha-V/beta-3) | half-life [1] | bioavailability [2] | Plasma protein binding [3] | clearance [4] | logP [5] | also measured
1 | COc1ccc([C@H](CC(=O)O)N2CCN(CCC(=O)c3ccc4c(n3)NCCC4)C2=O)cn1 | 3 nM | – | – | – | – | – | –
2 | O=C(O)C[C@@H](c1cccnc1)N1CCN(CCCc2ccc3c(n2)NCCC3)C1=O | 0.25 nM | 0.9 h | 10% | 61% | 70 mL/min/kg | -0.55 | –
3 | O=C(O)C[C@@H](c1ccc2c(c1)OCC2)N1CCN(CCCc2ccc3c(n2)NCCC3)C1=O | 0.1 nM | 2.7 h | 75% | 98% | 4.1 mL/min/kg | 0.8 | –

Continued, in another order:

Row | IC50 (Integrin alpha-V/beta-3) | half-life [1] | bioavailability [2] | Plasma protein binding [3] | clearance [4] | logP [5] | Structure (SMILES) | also measured
4 | 0.4 nM | – | – | – | – | – | COc1ccc([C@H](CC(=O)O)N2CCN(CCCc3ccc4c(n3)NC(O)CC4)C2=O)cn1 (some centres not stated) | –
5 | 0.35 nM | 2.6 h | 94% | 95% | 5.1 mL/min/kg | 0.82 | COc1ccc([C@H](CC(=O)O)N2CCN(CCCc3ccc4c(n3)NCCC4)C2=O)cc1F | –
6 | 0.08 nM | 3.5 h | 64% | 88% | 6.4 mL/min/kg | 0.21 | COc1ccc([C@H](CC(=O)O)N2CCN(CCCc3ccc4c(n3)NCCC4)C2=O)cn1 | half-life [6]: 2 h; bioavailability [7]: 74%; half-life [8]: 3 h; clearance [9]: 9 mL/min/kg; clearance [10]: 47 mL/min/kg; bioavailability [11]: 26%; DFM:central BMD ratio (Rattus norvegicus [12]): 0.908; DFM:central BMD ratio (Rattus norvegicus [13]): 0.951; BMD (Rattus norvegicus [14]): 142.2 mg cm**-2; IC50 [15]: 10 nM
7 | 141 nM | – | – | – | – | – | COc1ccc([C@H](CC(=O)O)N2CCN(CCCc3ccc4c(n3)NC(=O)CC4)C2=O)cn1 | –
